Compound activity: PubChem, several laboratories
UCH37 inh: inhibitors of human UCH37 deubiquitinase, primary screen, biochemical, Ub-AMC cleavage, fluorescence; inhibition, % (concentration not given with the values); Ubiquitin carboxyl-terminal hydrolase isozyme L5 (Homo sapiens), Q9Y5K5; purified proteasome/UCH37; AID 588478, 2011; 330,000 compounds, 0.33% hits;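 active = mean inhibition over replicate wells above about 20%, limit read from the data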
Target sequence (Q9Y5K5 whole entry, looked up): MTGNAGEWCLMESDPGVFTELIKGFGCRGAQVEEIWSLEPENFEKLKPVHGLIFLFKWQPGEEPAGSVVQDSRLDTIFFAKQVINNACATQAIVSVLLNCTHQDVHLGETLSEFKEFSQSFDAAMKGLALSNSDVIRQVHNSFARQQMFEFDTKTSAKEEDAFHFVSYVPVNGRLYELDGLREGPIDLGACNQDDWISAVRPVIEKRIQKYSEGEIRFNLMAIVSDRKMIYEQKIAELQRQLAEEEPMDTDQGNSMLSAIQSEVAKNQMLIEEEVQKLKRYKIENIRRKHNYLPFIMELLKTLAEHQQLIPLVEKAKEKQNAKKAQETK
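Signal – fluorescence, ex 355 nm, em 460 nm · System – Proteasome-bound UCH37 · Input – 0.15 nM proteasome as dispensed · Timing – 30 min preincubation with enzyme, 25 min cleavage at room temperature · Read-out basis – percent inhibition of cleavage signal versus uninhibited and no-proteasome wells · Medium – Tris-HCl pH 7.4 with ATP-MgCl2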
SENP1 inh: human SENP1 catalytic domain inhibitors, primary screen, biochemical, FRET, uHTS. Sentrin-specific protease 1 (Homo sapiens), Q9P0U3. recombinant SENP1 catalytic domain, CyPet-SUMO1-YPet FRET cleavage. inhibition, % at 10 µM. 360,000 compounds, 0.21% hits. AID 624204, 2012;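 active = inhibition at least 30% at 10 µM, raw YFP signal under a set limit, fluorescence ratio 0.5 to 1.5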
Target sequence (Q9P0U3 419-644 limits assumed): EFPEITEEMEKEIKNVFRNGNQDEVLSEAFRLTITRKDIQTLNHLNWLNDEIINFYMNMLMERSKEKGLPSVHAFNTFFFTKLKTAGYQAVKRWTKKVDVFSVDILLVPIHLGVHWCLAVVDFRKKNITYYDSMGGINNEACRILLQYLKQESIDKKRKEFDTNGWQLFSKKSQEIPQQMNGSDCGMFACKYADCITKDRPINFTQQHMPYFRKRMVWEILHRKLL
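Test system: human SENP1 catalytic domain; medium: Tris pH 8 buffer plus EDTA, NaCl, BME, BSA, NP40, catalase; incubation: 50 min reaction at room temperature; technique: FRET, CFP and YFP emission; controls: no-enzyme low control and enzyme-plus-DMSO high control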
NadD block: inhibitors of S. aureus NadD, primary screen, biochemical, colorimetric, uHTS; Nicotinate-nucleotide adenylyltransferase NadD (Staphylococcus aureus N315); purified NadD enzyme, colorimetric absorbance read-out; inhibition, % at 20 µM; 360,000 compounds, 0.78% hits; in the data active = inhibition above about 26%
ATG4B inhibitor: ATG4B protease inhibitors, primary screen, biochemical, fluorescence, uHTS; inhibition, % at 8.33 µM; ATG4B cleavage of LC3-PLA2, NBD-HPC fluorescence, 1 h; 340,000 compounds, 0.51% hits; in the data active = inhibition above about 40%
GRIN3A LBD mod: binders of NR3A ligand-binding domain, primary screen, biophysical, differential scanning fluorimetry, uHTS; Glutamate receptor ionotropic, NMDA 3A (GRIN3A) ligand-binding domain; NR3A LBD differential scanning fluorimetry, Tm shift; 0% = protein alone, 100% = glycine-bound protein; Tm shift relative to glycine control, % at 25 µM; 340,000 compounds, 2.5% hits; AID 1259313, 2017;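 active = melting temperature shift of at least 10% of the positive control shift, at one fixed dose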
NadD conf: inhibitors of S. aureus NadD, confirmation, biochemical, colorimetric, single concentration | inhibition, % at 20 µM | shares compounds with NadD block | purified S. aureus NadD, colorimetric enzyme assay | 2,000 compounds, 13% hits; in the data active = inhibition mostly above about 42%, no sharp cut-off; inactive = mostly below about 42%
Hits are given with their value; n = inactive; x = not tested or not shown. Most compounds without a hit are left out; they make up all but 3.6% or so of the library.

SMILES	UCH37 inh	SENP1 inh	NadD block	ATG4B inhibitor	GRIN3A LBD mod	NadD conf
S=c1[nH]nc(-c2cc(-c3ccccc3)n[nH]2)n1/N=C/C=C/c1ccccc1	x	n	33	n	n	n
N#C/C(=C\c1ccc(-c2ccc([N+](=O)[O-])cc2)o1)C(=O)Nc1nc(-c2cccs2)cs1	n	n	40	n	n	n
COc1ccc2nc(NC(=O)c3ccccc3C(=O)O)sc2c1	n	n	n	n	n	x
C=CCOC(=O)c1cn(CC)c2nc(C)ccc2c1=O	n	n	n	n	n	x
COc1ccc(NCC(=O)N/N=C2\CCc3ccccc32)cc1	x	n	30	n	n	n
C=C(C)C1CC=C(C)C(=NNC(=O)c2ccc(NC(=O)c3cccc(C)c3)cc2)C1 (configuration not stated)	n	x	x	x	x	x
Cc1cc(C)cc(NCc2cc(=O)oc3cc(-c4ccccc4)c(O)cc23)c1	n	n	n	n	n	x
Cc1ccc(-c2nnc(SCC(=O)NN=Cc3ccccc3C(=O)O)n2C2CCCCC2)cc1	n	x	x	x	x	x
O=C1CCCCN1CCC(=O)N1CCCC(Nc2ccccc2)C1 (configuration not stated)	n	n	n	n	n	x
O=C(COC(=O)c1ccc([N+](=O)[O-])o1)NCc1ccccc1	n	n	n	n	n	x
Cc1ccc(-n2c(O)c(C=Nc3ccccc3-c3n[nH]c(=S)[nH]c3=O)c3ccccc3c2=O)cc1C	n	n	39	n	n	62
Cc1ccc2nc3c(cc2c1)CN(Cc1ccco1)C(=NCC1CCCO1)S3 (configuration not stated)	n	n	45	n	n	n
COC(=O)c1sc(SC)c(S(=O)(=O)C(C)C)c1NN=C(C#N)S(=O)(=O)c1ccccn1	n	x	x	x	x	x
N=c1c(S(=O)(=O)c2ccc(Br)cc2)cc2c(=O)n3ccccc3nc2n1C1CCCCC1	x	n	42	n	n	n
Nc1ccccc1Sc1nc2ccccc2[nH]1	n	n	34	n	10	n
S=c1nc[nH]c2c1sc1nc(-c3ccccc3)c3c(c12)CCCC3	n	n	40	n	12	n
CCCCCCCCCC(=NO)c1ccccn1	n	x	x	x	x	x
COc1cccc(NC(=O)CC(C)=NNC(=O)C2CCCCC2)c1	n	x	x	x	x	x
COc1cc2c(cc1NC(=O)CSc1nccn1C)oc1ccccc12	n	n	n	n	n	x
COCCn1c(SCc2nc3scc(-c4ccc(Cl)cc4)c3c(=O)[nH]2)nnc1-c1cccc(C)c1	n	n	33	n	n	n
O=C(Cn1c(=O)n(Cc2ccco2)c(=O)c2c3c(sc21)CCCCC3)Nc1ccccc1	n	n	51	n	n	n
O=C(CN1c2ccccc2Sc2ccccc21)N/N=C/c1ccccc1	x	n	n	n	n	x
c1ccc(CN(Cc2ccccc2)C(c2ccnc3ccccc23)c2nnnn2-c2ccc3c(c2)OCCO3)cc1 (configuration not stated)	x	n	40	x	x	n
Cc1sc2nc(CN3CCCC3)nc(N3CCN(C(=O)c4ccco4)CC3)c2c1C	n	n	n	n	n	x
NS(=O)(=O)c1ccc(NN=Cc2ccc(C(=O)O)cc2)c([N+](=O)[O-])c1	n	x	x	x	x	x
SMILES	UCH37 inh	SENP1 inh	NadD block	ATG4B inhibitor	GRIN3A LBD mod	NadD conf
CC1(C(=O)N2CC3(CC(c4cccc(NC(=O)COc5ccc(Cl)cc5)c4)=NO3)C[C@@H]2C(N)=O)CC1 (some centres not stated)	n	n	n	n	n	x
COc1cc(C=NOCC(=O)NC2CCCCC2)ccc1OCc1ccccc1	n	x	x	x	x	x
CC(C)CN(C=Nc1sc2c(c1C#N)CCCCC2)CC(C)C	n	x	x	x	x	x
CCOc1ccc(CCN2C(=O)C(=O)N([C@@H](Cc3ccccc3)CN3CCC[C@H]3CN3C(=O)C(=O)NC[C@@H]3Cc3ccccc3)C[C@@H]2Cc2ccc(O)cc2)cc1	x	n	71	x	x	n
O=[N+]([O-])c1ccc(Nc2cccc3c2[nH]c2c(-c4ccccc4)nccc23)c([N+](=O)[O-])c1	x	n	44	n	n	n
N=c1c(S(=O)(=O)c2ccc(Br)cc2)cc2c(=O)n3ccccc3nc2n1Cc1ccco1	n	n	49	n	n	n
Cc1cc(SCC(=O)c2cccc([N+](=O)[O-])c2)nc(=O)[nH]1	n	n	33	n	n	n
CCN1C(=O)/C(=C/N(C)c2ccccc2)OC1=S	n	n	n	n	n	x
COC(=O)C1=C(O)/C(=C\c2ccc(CNC(=O)C(=O)Nc3ccc(C)cc3)o2)N=C1C	n	n	32	n	n	n
N#C/C(=C/c1ccc(-c2cccc([N+](=O)[O-])c2)o1)C(=O)Nc1nc(-c2cccs2)cs1	n	n	46	n	23	n
O=C(Nc1cccc(S(=O)(=O)NC2=NCCC2)c1)c1cc(-c2ccco2)nc2ccccc12	n	n	68	n	n	78
CC(C)(C)c1ccc(NC(=O)c2ccc3c(c2)S(=O)(=O)c2ccccc2C3=O)cc1	n	n	28	n	n	n
CCOc1ccc2nc(NC(=O)c3ccccn3)sc2c1	n	n	n	n	n	x
Cc1ccc(-c2[nH]c3cc(C(=O)NCCCn4ccnc4)ccc3c(=O)c2O)cc1	n	n	54	n	n	n
CC(C)(C)n1nc2c(c1NC(=O)c1ccc(S(=O)(=O)N3CCCC3)cc1)CSC2	x	n	31	n	n	48
N#C/C(=C\Nc1ccc2cn[nH]c2c1)c1nc(-c2ccccc2)cs1	n	n	35	n	n	n
CC1CC2=C(NC(=S)NC2c2ccccc2F)/C(=C/c2ccccc2F)C1 (configuration not stated)	n	n	32	n	n	n
O=C(CSc1nc2ccc(NC(=O)CSc3nnnn3-c3ccccc3)cc2s1)Nc1ccccc1	n	n	39	n	n	n
C/C(=N\NC(=O)c1cccc(N/N=C(\C)c2ccc([N+](=O)[O-])cc2)c1)c1ccc([N+](=O)[O-])cc1	x	n	33	n	n	n
Cn1ncc(Cl)c1C(=O)NC(=S)Nc1sc2c(c1C#N)CCCCC2	n	n	29	n	13	n
COc1cc(/C=C(\C#N)c2nc3ccccc3[nH]2)c([N+](=O)[O-])cc1OCc1ccccc1	n	n	40	n	n	n
